This is a sample that favours compounds with a hit; in the whole collection about 0.58% have one here.
zfTRPN1 agonist: agonists of zebrafish TRPN1 channel. HEK293 zebrafish TRPN1-YFP, Fluo-8 calcium fluorescence; 100% = response to 87 µM carbachol. activation, % at 3 µM. actives 0.18% (n = 220,000). AID 1424;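 active means activation above its plate's cutoff, the mean activation of test wells on that plate plus 3 SD, cut at about 19% in these data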;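 further: 0% = DMSO alone and 100% = 87 µM carbachol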
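Material – zebrafish TRPN1-YFP in HEK293 cells · Doses – 3 µM single point · Schedule – dye 1 h 37 °C plus 30 min RT · Signal – Fluo-8 calcium fluorescence, excitation 470-495 nm, emission 515-575 nm · Read-out – % activation versus carbachol response · Control set – carbachol high, DMSO low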
TRPML3 agonist: human mucolipin-3 channel agonism; Q8TDD5; activation, % at 3 µM; HEK293 TRPML3-YFP, Fluo-8 calcium fluorescence; 100% = the carbachol control signal; actives 0.29% (n = 220,000);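 active means activation above its plate's cutoff, the mean activation of the plate's test wells plus 3 SD, cut at about 12% in these data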;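 further: 0% = DMSO only wells and 100% = carbachol wells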
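Test system: TRPML3-YFP stable HEK293 cells. Doses: single point at 3 µM. Incubation: dye loading 1 h 37 °C then 30 min ambient, 125 s read. Signal: Fluo-8 calcium dye fluorescence, ex 470-495, em 515-575 nm. Measure: percent activation from peak-to-basal fluorescence ratio, scaled between DMSO and carbachol.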
V1R ag counter: counter-screen for oxytocin receptor agonists: human V1a receptor agonists; activation, % at 3 µM; actives 0.25% (n = 320,000); AID 2797; P37288; CHO-V1R cells, Fluo-8 calcium fluorescence, agonist mode; 0% DMSO, 100% 3 nM vasopressin;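 active means activation above the mean activation of all tested compounds plus 3 SD, per screening run, cut at about 20% in these data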;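 further: signal is peak over basal fluorescence ratio across a 100 second FLIPR read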
Target sequence (P37288 whole entry, looked up): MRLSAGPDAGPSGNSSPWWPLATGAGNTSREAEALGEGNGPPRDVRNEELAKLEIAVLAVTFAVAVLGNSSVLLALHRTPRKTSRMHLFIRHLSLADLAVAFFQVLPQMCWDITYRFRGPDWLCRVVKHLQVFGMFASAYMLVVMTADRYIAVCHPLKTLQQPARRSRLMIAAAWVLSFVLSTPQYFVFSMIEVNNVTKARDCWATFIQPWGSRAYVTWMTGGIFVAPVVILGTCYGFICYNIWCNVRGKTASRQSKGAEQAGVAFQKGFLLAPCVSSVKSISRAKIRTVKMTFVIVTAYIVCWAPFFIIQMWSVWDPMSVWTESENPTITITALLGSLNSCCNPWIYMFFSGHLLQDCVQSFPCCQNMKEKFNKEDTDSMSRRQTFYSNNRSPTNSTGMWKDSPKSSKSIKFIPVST
OXTR ag: agonists of human oxytocin receptor | actives 0.32% (n = 320,000) | activation, % at 3 µM | CHO-OTR cells, Fluo-8 calcium fluorescence; normalized: DMSO 0%, oxytocin 100% | AID 2435 | P30559;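 active means activation above the mean of all tested compounds plus 3 SD, cutoff set per screening run, cut at about 20% in these data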;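 further: peak over basal fluorescence ratio from a 100 s FLIPR kinetic read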
OXTR potentiate: potentiates the human oxytocin receptor response; actives 0.061% (n = 320,000); P30559; activation, % at 3 µM; CHO-OTR cells, Fluo-8 calcium fluorescence, potentiator mode; 0% = oxytocin EC15, 100% = EC100;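 active means activation above that plate's cutoff, the mean activation of tested compounds plus 3 SD, cut at about 6.6% in these data, passing the limit was not always enough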;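 further: 100% uses oxytocin at 75 nM as the full agonist control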
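Material: CHO-OTR cells, human receptor; compound dosing: single dose, 3.0 µM nominal final compound concentration; schedule: 6 min compound pre-incubation at room temperature, 100 s kinetic read; measured by: kinetic Fluo-8 calcium fluorescence; read-out basis: % activation vs EC15 and EC100 oxytocin; controls: EC15 oxytocin alone as 0%, 75 nM oxytocin as 100%; replicates: singlicate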
Starred values were filed as active, the others as inactive; nt = no result given.

SMILES	zfTRPN1 agonist	TRPML3 agonist	V1R ag counter	OXTR ag	OXTR potentiate
CCOc1ncccc1C(=O)OCCCC(=O)c1ccc(Br)cc1	nt	nt	-0.7	-1.1	-5.7
COc1ccc(N=Cc2sc(O)c3ccccc23)cc1	33.4*	27.6*	76.6*	57.6*	-24.8
CC(C)(C)c1cc(CCC(=O)NNC(=S)NC(=O)c2ccccc2)cc(C(C)(C)C)c1O	0.4	0.5	30.7*	57.7*	-19.2
CN1CCC/C1=C/C=C1\SC(=S)NC1=O	11.0	10.2	24.1*	45.7*	-11.9
COc1ccc(CNCc2ccco2)cc1OCc1ccccc1	-0.1	1.1	0.7	2.8	1.6
O=C(N/N=C\c1cn(-c2ccccc2)nc1-c1ccccc1)c1ccc(Br)o1	-0.6	-0.4	0.6	-0.8	-15.5
CCCc1ccc(C(=O)NC(=O)c2ccccc2O)cc1	20.2*	10.9	11.5	18.6	-16.5
CCOC(=O)C1(CC2CCCCO2)CCN(Cc2cc3ccccc3[nH]2)CC1 (stereo not drawn)	30.0*	23.9*	27.7*	31.3*	-19.9
CSc1ccc(NS(=O)(=O)c2ccc(-n3cnnn3)cc2)cc1	nt	nt	10.2	9.2	-14.5
O=C(COC(=O)c1cnccn1)NCc1ccc2c(c1)OCO2	0.6	1.1	0.7	-1.2	-10.6
Cc1ccc(-n2nc3c(c2NC(=O)c2ccco2)CS(=O)C3)cc1 (stereo not drawn)	nt	nt	1.7	1.1	-2.6
CN1CCN(c2ccc(S(=O)(=O)N3CCCCC3)cc2NC(=O)Cc2ccc(Cl)cc2)CC1	4.0	1.1	26.2*	21.0*	-14.4
N#Cc1cc2nc(O)c(O)nc2cc1[N+](=O)[O-]	nt	nt	-1.1	0.0	-7.5
CCOc1ccc(NS(=O)(=O)c2ccc(NC(=S)NC(=O)CC(C)C)cc2)cc1	6.8	3.1	22.9*	20.4*	-20.1
Cc1ccc(NC(=O)CN(C)C(=O)Cn2ccsc2=N)cc1	1.4	1.2	0.9	0.3	-0.1
Cc1cccc(N(CC(=O)NC2CCCC2)C(=O)c2nsc(Cl)c2Cl)c1C	-2.4	3.4	-1.4	-1.8	-8.1
CC1=C/C(=N\OS(=O)(=O)c2ccccc2)C(C(C)C)=CC1=O	2.7	35.3*	-0.8	-1.9	-5.2
COc1ccccc1C(=O)NC(=S)NNC(=O)c1sc2ccccc2c1Cl	3.0	1.2	25.2*	46.2*	-9.7
Nc1nc2ccccc2n1CCOc1ccc(Cl)cc1	nt	nt	5.8	6.2	-8.1
COc1cc(CN(C2CCCCC2C)S(=O)(=O)c2ccc(S(=O)(=O)NC3CC3)cc2)cc(OC)c1OC (stereo not drawn)	0.8	0.6	1.9	-1.5	-9.8
O=C(NNC(=S)NC(=O)c1ccc(Br)cc1)c1ccc([N+](=O)[O-])cc1	nt	nt	62.5*	64.2*	-26.3
O=[N+]([O-])c1ccc(N/N=C/c2c[nH]c3ccccc23)cc1	9.8	9.2	23.6*	25.2*	-20.6
O=C(CN1C(=O)NC2(CCCCCCC2)C1=O)Nc1cccc(Br)c1	nt	nt	-0.8	-0.1	-6.1
CCCCCCCCCCOC(=O)Cn1c(COc2ccccc2)[n+](C)c2ccccc21	nt	nt	52.9*	26.9*	-14.5
COC(=O)c1cc(NC(=S)NCc2ccc(Cl)cc2)cc(C(=O)OC)c1	11.7	2.4	13.5	17.2	-10.1
SMILES	zfTRPN1 agonist	TRPML3 agonist	V1R ag counter	OXTR ag	OXTR potentiate
Cc1onc(-c2c(F)cccc2Cl)c1C(=O)O/N=C(\N)c1ccc([N+](=O)[O-])o1	0.4	-0.3	-0.1	-3.2	-3.4
Cc1ccc(NC(=O)CSc2nnc(-c3ccncc3)o2)cc1C	0.7	1.4	0.4	0.6	4.8
Nc1ccc(-c2c3ccc(=O)cc-3oc3cc(O)ccc23)c(C(=O)O)c1	nt	nt	206.5*	167.5*	-12.7
O=C(Nc1ccccc1)Nc1ccc(Cl)c(S(=O)(=O)N2CCOCC2)c1	23.5*	13.3*	13.8	16.9	-13.5
CC(=O)Nc1ccc(S(=O)(=O)N(C)C2CCN(C)CC2)cc1	nt	nt	0.5	0.5	-7.3
Cc1ccc(SCC(=O)OCC(=O)N(C)CC(=O)Nc2ccc(F)cc2)cc1C	nt	nt	23.0*	23.7*	-15.7
COc1ccc(N2CCN(C(=O)c3ccc(NS(=O)(=O)c4ccc(F)c(F)c4)cc3)CC2)cc1	-0.9	-0.3	10.8	14.3	-6.2
C/C(Cl)=C/Cn1c(N2CCCC2)nc2c1c(=O)[nH]c(=O)n2C	nt	nt	-0.1	-0.2	-0.8
COc1ccc(CCn2c(-c3cc([N+](=O)[O-])cc([N+](=O)[O-])c3)nc3nc4ccccc4nc32)cc1OC	-1.0	0.8	-0.7	1.4	12.2*
CC(=O)Nc1ccc(Sc2ncccc2C(=O)Nc2ccc(F)cc2)cn1	45.7*	35.1*	70.4*	79.1*	-13.7
COC(=O)c1ccc2c(=O)n(CCCCCC(=O)NCCNC(C)=O)c(=O)[nH]c2c1	0.3	1.2	2.5	-0.3	2.9
O=C(NCC(c1ccco1)N1CCCCC1)c1ccc(S(=O)(=O)Nc2ccccc2)cc1 (stereo not drawn)	nt	nt	4.6	5.6	-5.8
CC1CCN(c2ccc3c(c2)S(=O)(=O)c2cccc(C(=O)NCc4cccc(F)c4)c2C3=O)CC1	nt	nt	37.8*	49.8*	-9.8
O=C(NC(=S)NC1CCS(=O)(=O)C1)c1ccccc1Br (stereo not drawn)	nt	nt	1.5	0.8	4.6
O=C(NC(=O)c1ccccc1O)c1ccc(C(F)(F)F)cc1	5.9	1.8	17.5	14.5	-21.2
CCc1ccc(NC(=O)C(CC)c2ccccc2)cc1 (stereo not drawn)	18.8	11.3	35.0*	27.1*	-7.8
CN(C)C=Nc1c(Br)cc(Br)c2nonc12	8.2	7.6	84.2*	106.3*	-17.4
COc1ccc(CCN2CCC(Nc3nc4ccccc4n3Cc3ccc(F)cc3)CC2)cc1	0.8	1.5	36.8*	45.2*	-10.8
N#Cc1cn(-c2ccccc2)nc1-c1ccc2c(c1)OCCO2	-1.5	0.4	0.3	-1.2	-1.6
O=C(NNC(=S)NC(=O)c1ccccc1Cl)c1cccc([N+](=O)[O-])c1	nt	nt	23.1*	28.4*	-10.9
O=C(NCc1cccc(F)c1)c1cccc2c1C(=O)c1ccc(N3CCCC3)cc1S2(=O)=O	nt	nt	26.2*	20.0*	-7.4
O=C(CN(Cc1ccco1)C(=O)c1ccccc1)Nc1ccc(Cl)c(Cl)c1	0.3	-0.9	1.2	2.4	-17.8
CCCc1nnc(NC(=O)Cn2c(=O)oc3cc(Br)ccc32)s1	0.1	2.4	32.3*	33.6*	-12.9
CCCCn1cnc2c(c(-c3ccccc3)c(-c3ccccc3)n2Cc2ccco2)c1=N	0.7	-0.5	9.0	10.3	-12.8
